We go through one compound from ChEMBL document CHEMBL4024771, “Optimization of Orally Bioavailable Enhancer of Zeste Homolog 2 (EZH2) Inhibitors Using Ligand and Property-Based Design Strategies: Identification of Development Candidate …” (J Med Chem, 2018).

In brackets after ≈: the same amount, converted by molar mass. Activity calls are given as the source filed them. No cut-off for these calls is given here.

The nature of data set [1]: Clearance in rat hepatocytes assessed per million cells. In kind it is ADME, cell-based, Hepatocyte. The conditions noted are these: read-out: CLH.
Data set [2] relates to Histone-lysine N-methyltransferase EZH2 (Homo sapiens), Q15910 [Y641N].
Sequence of Histone-lysine N-methyltransferase EZH2 (Homo sapiens), Q15910 [Y641N] (Q15910 whole entry Y641N): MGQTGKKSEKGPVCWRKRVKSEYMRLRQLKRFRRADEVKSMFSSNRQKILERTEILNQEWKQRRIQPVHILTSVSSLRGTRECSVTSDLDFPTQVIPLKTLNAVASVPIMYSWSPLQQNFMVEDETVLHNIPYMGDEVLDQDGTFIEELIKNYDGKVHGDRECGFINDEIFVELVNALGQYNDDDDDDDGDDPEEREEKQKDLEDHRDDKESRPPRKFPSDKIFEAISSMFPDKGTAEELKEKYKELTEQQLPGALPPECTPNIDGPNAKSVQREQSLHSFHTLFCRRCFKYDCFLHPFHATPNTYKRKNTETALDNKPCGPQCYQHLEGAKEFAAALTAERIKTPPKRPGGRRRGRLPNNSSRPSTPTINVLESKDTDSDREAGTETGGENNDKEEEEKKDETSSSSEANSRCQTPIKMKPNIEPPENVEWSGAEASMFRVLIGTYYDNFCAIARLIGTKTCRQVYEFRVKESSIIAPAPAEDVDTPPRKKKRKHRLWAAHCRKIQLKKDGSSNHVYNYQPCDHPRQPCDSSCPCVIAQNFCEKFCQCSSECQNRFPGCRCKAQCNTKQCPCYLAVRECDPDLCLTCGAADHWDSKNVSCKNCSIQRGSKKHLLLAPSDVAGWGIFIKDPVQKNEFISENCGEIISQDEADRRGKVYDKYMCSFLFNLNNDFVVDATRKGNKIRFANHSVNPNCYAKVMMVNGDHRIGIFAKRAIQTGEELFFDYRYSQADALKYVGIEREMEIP
Data set [3] is described as follows: Passive permeability in MDCK cells at 2 uM after 90 mins by LC-MS/MS analysis. In kind it is ADME, cell-based, Canis lupus familiaris. Conditions: dog, MDCK; read-out: permeability. The essentials:
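Low-efflux MDCK cells (MDCK-LE) on 96-well inserts, used on day 4. Monodirectional transport of 2 μM drug in transport buffer with 0.1% DMSO at 37 °C. Donor and receiver sampled at 0 and 90 min for LC−MS/MS. Donor pH 6.5 and 7.4, receiver pH 7.4.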

Data set [4] concerns the target Voltage-gated inwardly rectifying potassium channel KCNH2 (Homo sapiens, UniProt Q12809). In words: Inhibition of human ERG.
The target in another data set is T1, Cytochrome P450 1A2 (Homo sapiens, UniProt P05177).
T1 sequence (P05177 whole entry): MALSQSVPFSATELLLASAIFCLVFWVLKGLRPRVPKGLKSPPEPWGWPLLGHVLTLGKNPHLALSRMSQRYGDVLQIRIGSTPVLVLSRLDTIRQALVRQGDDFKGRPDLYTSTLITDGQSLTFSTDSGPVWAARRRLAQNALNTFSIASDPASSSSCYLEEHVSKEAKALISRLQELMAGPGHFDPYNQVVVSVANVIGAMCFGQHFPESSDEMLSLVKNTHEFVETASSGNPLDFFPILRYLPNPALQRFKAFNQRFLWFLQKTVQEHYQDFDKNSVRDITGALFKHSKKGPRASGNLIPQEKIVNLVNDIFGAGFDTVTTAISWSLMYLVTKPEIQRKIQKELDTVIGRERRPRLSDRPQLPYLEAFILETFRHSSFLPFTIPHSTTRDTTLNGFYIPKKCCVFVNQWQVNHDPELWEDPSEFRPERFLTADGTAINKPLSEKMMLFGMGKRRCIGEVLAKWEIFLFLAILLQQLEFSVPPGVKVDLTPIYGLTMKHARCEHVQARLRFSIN
In words: Inhibition of CYP1A2 (unknown origin). In kind it is ADME.

Data set [5] deals with Mus musculus. In words: In vivo inhibition of EZH2 in mouse xenografted with human KARPAS422 cells harboring EZH2 Y641N mutant assessed as reduction in H3K27me3 level in tumor at 300 mg/kg, po bid measured 4 hrs post last dose on day 9 relative to control. In kind it is functional. The conditions noted are these: KARPAS-422, po. The essentials: (§1)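 Mice bearing Karpas-422 (EZH2 Y641N) xenografts were dosed with crystalline suspension orally twice daily (7 h/17 h) or subcutaneously once daily. Tumors were collected on day 9, 4 h after the last dose, for H3K27me3 quantification.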
In general terms: A xenograft is tissue or cells of one species grown in another, often human tumour cells in immunodeficient mice.

The subject of data set [6] is KARPAS-422. In words: Antitumor activity against human KARPAS422 cells harboring EZH2 Y641N mutant xenografted in mouse assessed as decrease in tumor growth at 100 mg/kg, po bid. In kind it is functional, organism-based.
Data set [7] is described as follows: Clearance in mouse hepatocytes assessed per million cells. In kind it is ADME, cell-based, Hepatocyte. Conditions: read-out: CLH.
Data set [8] deals with Mus musculus. In words: Toxicity in mouse xenografted with human KARPAS422 cells harboring EZH2 Y641N mutant assessed as change in body weight at 100 to 300 mg/kg, po bid. In kind it is organism-based. The conditions noted are these: in vivo.
The subject of data set [9] is KARPAS-422. Description: Antiproliferative activity against human KARPAS422 cells after 72 hrs by resazurin assay. In kind it is functional, cell-based. The conditions noted are these: Homo sapiens, KARPAS-422, 72 h. On the technique in general: Alamar Blue is a resazurin reagent that responds to reducing activity.
Data set [10] is described as follows: Clearance in rat at 2 mg/kg, iv. In kind it is ADME, organism-based. Conditions: in vivo.
Data set [11] has as its system Mus musculus. Description: Time at which free plasma concentration stays above antiproliferative KARPAS422 cells IC90 level in mouse xenografted with human KARPAS422 cells at 300 mg/kg, po bid.
For data set [12], the system named is Mus musculus. Description: In vivo inhibition of EZH2 in mouse xenografted with human KARPAS422 cells harboring EZH2 Y641N mutant assessed as reduction in H3K27me3 level in tumor at 100 mg/kg, sc qd measured 4 hrs post last dose on day 9 relative to control. The conditions noted are these: KARPAS-422, sc. In kind it is functional. A digest of the protocol:
as §1

Data set [13] concerns KARPAS-422. In words: Antitumor activity against human KARPAS422 cells harboring EZH2 Y641N mutant xenografted in mouse assessed as decrease in tumor regression at 100 mg/kg, sc qd measured 40 days post treatment termination on day 31. In kind it is functional, organism-based.
Data set [14] is described as follows: Kinetic solubility of the compound. Conditions: read-out: Kinetic_solubility. In kind it is physicochemical.
Data set [15] has as its system Mus musculus. Description: Time at which free plasma concentration stays below antiproliferative KARPAS422 cells IC90 level in mouse xenografted with human KARPAS422 cells at 100 mg/kg, po bid.
In the next data set the target is Cytochrome P450 3A4 (Homo sapiens, UniProt P08684). In words: Inhibition of CYP3A4 (unknown origin). In kind it is ADME.
Sequence of Cytochrome P450 3A4 (P08684 whole entry): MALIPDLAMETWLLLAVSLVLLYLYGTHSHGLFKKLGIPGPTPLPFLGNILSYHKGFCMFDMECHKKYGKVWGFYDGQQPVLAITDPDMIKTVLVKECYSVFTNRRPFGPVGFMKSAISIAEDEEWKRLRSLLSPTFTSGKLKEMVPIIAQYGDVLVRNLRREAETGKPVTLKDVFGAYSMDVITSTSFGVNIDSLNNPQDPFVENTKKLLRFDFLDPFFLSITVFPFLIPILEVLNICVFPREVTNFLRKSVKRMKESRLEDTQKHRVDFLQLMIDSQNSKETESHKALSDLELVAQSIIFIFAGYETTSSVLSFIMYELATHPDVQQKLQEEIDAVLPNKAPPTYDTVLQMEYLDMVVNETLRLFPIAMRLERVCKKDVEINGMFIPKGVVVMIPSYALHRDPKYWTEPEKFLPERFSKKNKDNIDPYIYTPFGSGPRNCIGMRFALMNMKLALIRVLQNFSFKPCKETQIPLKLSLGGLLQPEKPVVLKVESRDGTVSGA
Another data set concerns Salmonella typhimurium. Description: Mutagenicity in Salmonella typhimurium by Ames assay. In kind it is toxicity. Conditions: salmonella enterica subsp. enterica serovar typhimurium. A general note: In the Ames test, an excess of revertant colonies over the control signals mutagenicity.
Data set [16] has as its target Histone-lysine N-methyltransferase EZH2 (Homo sapiens, UniProt Q15910). In words: Binding affinity to EZH2 (unknown origin).
In data set [17] the target is Histone-lysine N-methyltransferase EZH2 (Homo sapiens, UniProt Q15910, Y641N). Description: Inhibition of EZH2 Y641N mutant (unknown origin) using oligonucleosomes as substrate after 60 mins in presence of [3H]SAM by scintillation counting analysis.
Sequence of Histone-lysine N-methyltransferase EZH2 (Homo sapiens, UniProt Q15910, Y641N) (Q15910 whole entry Y641N): as the sequence (Q15910 whole entry Y641N) above
For data set [18], the target named is T2, Histone-lysine N-methyltransferase EZH1 (Homo sapiens, UniProt Q92800).
T2 sequence (Q92800 whole entry): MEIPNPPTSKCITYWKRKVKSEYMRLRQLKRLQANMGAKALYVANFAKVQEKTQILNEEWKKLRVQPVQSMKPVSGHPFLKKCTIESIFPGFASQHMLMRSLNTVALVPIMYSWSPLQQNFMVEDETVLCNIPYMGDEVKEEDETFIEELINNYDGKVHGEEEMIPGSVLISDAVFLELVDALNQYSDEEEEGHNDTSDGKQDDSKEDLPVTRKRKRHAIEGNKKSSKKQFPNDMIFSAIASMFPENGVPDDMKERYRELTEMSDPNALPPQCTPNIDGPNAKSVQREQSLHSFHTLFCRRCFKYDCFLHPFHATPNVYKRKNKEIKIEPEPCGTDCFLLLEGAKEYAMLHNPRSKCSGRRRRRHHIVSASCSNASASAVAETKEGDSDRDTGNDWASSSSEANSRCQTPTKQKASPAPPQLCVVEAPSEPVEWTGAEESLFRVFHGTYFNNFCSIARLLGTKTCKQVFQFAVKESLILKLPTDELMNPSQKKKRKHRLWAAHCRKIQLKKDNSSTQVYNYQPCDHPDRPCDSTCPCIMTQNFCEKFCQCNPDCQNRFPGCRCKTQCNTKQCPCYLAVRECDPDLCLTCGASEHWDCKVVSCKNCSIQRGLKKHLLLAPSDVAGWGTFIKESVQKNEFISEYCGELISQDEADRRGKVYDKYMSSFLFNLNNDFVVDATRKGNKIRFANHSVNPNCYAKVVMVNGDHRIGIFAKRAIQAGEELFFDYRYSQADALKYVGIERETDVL
Description: Binding affinity to EZH1 (unknown origin).

Sequence of Histone-lysine N-methyltransferase EZH2 (Homo sapiens, UniProt Q15910) (Q15910 whole entry): as the sequence (Q15910 whole entry Y641N) above, with N641Y counted along it
Sequence of Voltage-gated inwardly rectifying potassium channel KCNH2 (Q12809 whole entry): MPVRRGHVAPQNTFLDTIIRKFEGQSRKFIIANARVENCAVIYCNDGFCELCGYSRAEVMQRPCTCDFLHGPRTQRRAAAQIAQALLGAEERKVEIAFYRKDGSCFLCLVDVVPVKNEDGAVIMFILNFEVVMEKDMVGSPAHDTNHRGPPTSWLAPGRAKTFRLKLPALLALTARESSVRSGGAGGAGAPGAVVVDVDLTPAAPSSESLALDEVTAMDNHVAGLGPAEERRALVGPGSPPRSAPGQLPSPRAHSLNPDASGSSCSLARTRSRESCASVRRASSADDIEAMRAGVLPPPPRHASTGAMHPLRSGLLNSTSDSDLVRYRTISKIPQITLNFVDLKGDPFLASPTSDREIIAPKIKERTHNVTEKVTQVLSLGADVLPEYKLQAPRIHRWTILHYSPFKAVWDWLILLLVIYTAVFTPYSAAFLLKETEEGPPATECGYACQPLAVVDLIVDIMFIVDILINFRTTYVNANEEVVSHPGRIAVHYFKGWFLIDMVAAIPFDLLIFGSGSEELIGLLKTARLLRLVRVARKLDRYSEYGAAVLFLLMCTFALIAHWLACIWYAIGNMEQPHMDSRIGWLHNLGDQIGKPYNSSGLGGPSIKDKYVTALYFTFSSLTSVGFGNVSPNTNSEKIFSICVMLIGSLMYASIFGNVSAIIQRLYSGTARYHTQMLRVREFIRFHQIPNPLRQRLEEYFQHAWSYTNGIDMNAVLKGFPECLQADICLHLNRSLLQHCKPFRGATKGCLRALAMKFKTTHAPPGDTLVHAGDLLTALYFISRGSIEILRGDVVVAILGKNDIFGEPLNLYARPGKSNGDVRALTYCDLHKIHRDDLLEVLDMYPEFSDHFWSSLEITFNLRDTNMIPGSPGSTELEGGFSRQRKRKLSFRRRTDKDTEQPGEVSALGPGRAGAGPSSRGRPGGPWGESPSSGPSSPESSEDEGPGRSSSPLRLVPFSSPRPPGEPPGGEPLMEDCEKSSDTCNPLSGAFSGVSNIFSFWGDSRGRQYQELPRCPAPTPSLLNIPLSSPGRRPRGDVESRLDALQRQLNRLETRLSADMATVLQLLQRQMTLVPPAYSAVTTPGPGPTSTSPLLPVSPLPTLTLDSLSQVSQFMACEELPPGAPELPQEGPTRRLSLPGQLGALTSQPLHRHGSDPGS

Regarding `COc1cc(C)[nH]c(=O)c1CN1CCc2c(Cl)cc([C@H](OC)C3COC3)c(Cl)c2C1=O` [MEVROMETOSTAT], the figures for the hepatocyte CLint in [1] and in data set [7] were 109 µL/min/1e6 cells and 60.1 µL/min/1e6 cells, respectively. For the same compound, the T1/2 in data set [2] is 6 h. The Papp at […], 2 µM in data set [3] was 4.8 ×10⁻⁶ cm/s. Further, the IC50 in data set [4] was > 100000 nM; against Cytochrome P450 1A2, > 30000 nM; in the data set with KARPAS-422 [9], 6 nM; on Cytochrome P450 3A4, > 30000 nM. For the same compound, the inhibition in vivo at 300 mg/kg with Mus musculus [5] was found to be 47.9%. Moreover, the TGI result in the data set on KARPAS-422 [6] was “Active”. In addition, the Activity result in the data set with Mus musculus [8] and in the data set on Salmonella typhimurium was “Non-Toxic” in each case. This compound returned an IC90 in the data set with KARPAS-422 [9] of 60 nM. Moreover, in data set [10], the clearance came to 70 mL/min/kg. For the same compound, the Time in the data set on Mus musculus [11] was 24 h; in the data set with Mus musculus [15] it was 7 to 24 h. The inhibition in vivo at 100 mg/kg in the data set with Mus musculus [12] was determined as 13.8%. The result in the data set on KARPAS-422 [13] was Active. In addition, the solubility kinetic in [14] came to 538 µM (≈ 251 µg/mL). Moreover, the Ki was < 0.1 nM in data set [16], < 0.1 nM in data set [17] and 70 nM in data set [18].

By IC50 is commonly meant the concentration that inhibits the measured activity by half. Read a low IC50 as inhibition by little substance. For orientation: inhibition in vivo means the relative decrease from the control value, in per cent. One may read the IC90 as the concentration needed for an effect of 90%. The low end stands for an effect from little substance, the high end for a need for much substance. In general, clearance refers to a measure of how efficiently the substance is removed, as volume per time. Higher therefore signals efficient removal. The Ki is the equilibrium dissociation constant of an inhibitor or competing ligand from its target.
